Results on 16 compounds are retold here after ChEMBL document CHEMBL1131807, “Synthesis and in vitro evaluation of novel highly potent coumarin inhibitors of gyrase B” (1999).

What all share (format): functional
For one assay, the system named is Enterococcus faecium. Description: Antibacterial activity against vancomycin, teicoplanin and erythromycin resistant Enterococcus faecium 02D31P2 strain. An outline of the steps:
(§1)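 MIC in µg/mL by twofold broth microdilution, read after 24 h incubation. Resistance phenotypes of the strains are as listed for each strain (ofloxacin, oxacillin, erythromycin, teicoplanin, vancomycin).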

Assay [1] concerns Staphylococcus aureus. Description: Antibacterial activity against Staphylococcus aureus 011HT3 strain. An outline of the steps: (§2)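 MIC measured by twofold serial dilution in broth microdilution format and read after 24 hours of incubation. The resistance phenotype of each strain (ofloxacin, oxacillin, erythromycin, novobiocin, teicoplanin or vancomycin) was recorded alongside.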

Assay [2] relates to Staphylococcus aureus. Description: Antibacterial activity against Staphylococcus aureus novobiocin resistant strain 011HT1. An outline of the steps:
as §2

Assay [3] deals with Streptococcus pyogenes. The experiment in a line: Compound was evaluated for antibacterial activity, against Streptococcus pyogenes 02A1UC1 strain. An outline of the steps: as §2
The subject of assay [4] is Staphylococcus epidermidis. Description: Compound was evaluated for antibacterial activity, against oxacillin and teicoplanin resistant Staphylococcus epidermidis 012GO39 strain. An outline of the steps: as §1
Assay [5] deals with Staphylococcus aureus. Description: Antibacterial activity against ofloxacin, oxacillin and erythromycin resistant Staphylococcus aureus strain 011GO76. An outline of the steps:
as §1

Assay [6] deals with Streptococcus pyogenes. Description: Antibacterial activity against Streptococcus pyogenes 02A1UC1 strain. An outline of the steps:
as §2

Assay [7] concerns Staphylococcus epidermidis. Description: Antibacterial activity against oxacillin and teicoplanin resistant Staphylococcus epidermidis 012GO39 strain. An outline of the steps:
as §1

Values after ≈ are worked out from the molar mass of the structure shown. Where only a bound is given, the exact number is not on record here.

In the case of `COC1[C@@H](OC(N)=O)[C@@H](O)[C@H](Oc2ccc3c(O)c(NC(=O)c4ccc(O)c(CC=C(C)C)c4)c(=O)oc3c2C)OC1(C)C` (single isomer, unassigned) [NOVOBIOCIN], the MIC against Enterococcus faecium is 0.3 µg/mL (≈ 0.49 µM); against Staphylococcus aureus [1], less than 0.04 µg/mL; with Staphylococcus aureus [2] it was 20 µg/mL (≈ 32.6 µM); against Streptococcus pyogenes [3], 0.15 µg/mL (≈ 0.245 µM); in assay [4] it was 0.08 µg/mL (≈ 0.131 µM).

As for `CO[C@@H]1[C@@H](OC(=O)c2ccc(C)[nH]2)[C@@H](O)[C@H](Oc2ccc3c(O)c(C(=O)NCCN(C)C)c(=O)oc3c2C)OC1(C)C`, the MIC against Enterococcus faecium turned out to be 10 µg/mL (≈ 17 µM); in the assay on Staphylococcus aureus [1], 0.15 µg/mL (≈ 0.255 µM); against Staphylococcus aureus [2], 20 µg/mL (≈ 34 µM); with Staphylococcus aureus [5], 0.3 µg/mL (≈ 0.511 µM); against Streptococcus pyogenes [6], 1.2 µg/mL (≈ 2.04 µM).

For `CO[C@@H]1[C@@H](OC(=O)c2ccc(C)[nH]2)[C@@H](O)[C@H](Oc2ccc3c(O)c(C(C)=O)c(=O)oc3c2C)OC1(C)C`, the MIC in the assay with Enterococcus faecium is 2.5 µg/mL (≈ 4.85 µM); in the assay with Staphylococcus aureus [1], less than 0.04 µg/mL; with Staphylococcus aureus [2], 5 µg/mL (≈ 9.7 µM); against Staphylococcus aureus [5], 0.15 µg/mL (≈ 0.291 µM); against Streptococcus pyogenes [6] it was 0.15 µg/mL (≈ 0.291 µM); in assay [7] it was 0.08 µg/mL (≈ 0.155 µM).

As for `CO[C@@H]1[C@@H](OC(=O)c2ccc(C)[nH]2)[C@@H](O)[C@H](Oc2ccc3c(O)c(/C(C)=N/OCCN4CCOCC4)c(=O)oc3c2C)OC1(C)C`, the MIC in the assay with Enterococcus faecium amounted to 10 µg/mL (≈ 15.5 µM); with Staphylococcus aureus [1] it was 0.15 µg/mL (≈ 0.233 µM); in the assay on Staphylococcus aureus [2], 40 µg/mL (≈ 62.1 µM); with Staphylococcus aureus [5], 0.3 µg/mL (≈ 0.466 µM); against Streptococcus pyogenes [6] it was 1.2 µg/mL (≈ 1.86 µM); in assay [7], 0.3 µg/mL (≈ 0.466 µM).

Take `CO[C@@H]1[C@@H](OC(=O)c2ccc(C)[nH]2)[C@@H](O)[C@H](Oc2ccc3c(O)c(/C(C)=N/OCCSc4ncc[nH]4)c(=O)oc3c2C)OC1(C)C`: the MIC is 10 µg/mL (≈ 15.2 µM) against Enterococcus faecium; 0.3 µg/mL (≈ 0.457 µM) against Staphylococcus aureus [1]; 40 µg/mL (≈ 60.9 µM) against Staphylococcus aureus [2]; 0.3 µg/mL (≈ 0.457 µM) with Staphylococcus aureus [5]; 0.3 µg/mL (≈ 0.457 µM) against Streptococcus pyogenes [6]; 0.3 µg/mL (≈ 0.457 µM) in assay [7].

Take `CO[C@@H]1[C@@H](OC(=O)c2ccc(C)[nH]2)[C@@H](O)[C@H](Oc2ccc3c(O)c(C(=O)NCCO)c(=O)oc3c2C)OC1(C)C`: the MIC is 2.5 µg/mL (≈ 4.46 µM) with Enterococcus faecium; less than 0.04 µg/mL with Staphylococcus aureus [1]; 2.5 µg/mL (≈ 4.46 µM) in the assay with Staphylococcus aureus [2]; 0.15 µg/mL (≈ 0.268 µM) against Streptococcus pyogenes [6]; less than 0.04 µg/mL in assay [7].

`CO[C@@H]1[C@@H](OC(=O)c2ccc(C)[nH]2)[C@@H](O)[C@H](Oc2ccc3c(O)c(C(=O)Nc4ccccc4)c(=O)oc3c2C)OC1(C)C`: the MIC against Enterococcus faecium is more than 40 µg/mL; in the assay on Staphylococcus aureus [1] it was less than 0.04 µg/mL; against Staphylococcus aureus [2] it was 1.2 µg/mL (≈ 2.02 µM); against Staphylococcus aureus [5], 0.08 µg/mL (≈ 0.135 µM); against Streptococcus pyogenes [6] it was 0.6 µg/mL (≈ 1.01 µM); in assay [7] it was less than 0.04 µg/mL.

Take `CO[C@@H]1[C@@H](OC(=O)c2ccc(C)[nH]2)[C@@H](O)[C@H](Oc2ccc3c(O)c(C(=O)OCC(C)C)c(=O)oc3c2C)OC1(C)C`: the MIC was found to be 5 µg/mL (≈ 8.72 µM) in the assay with Enterococcus faecium; 0.08 µg/mL (≈ 0.139 µM) in the assay with Staphylococcus aureus [1]; 10 µg/mL (≈ 17.4 µM) against Staphylococcus aureus [2]; 2.5 µg/mL (≈ 4.36 µM) against Staphylococcus aureus [5]; 0.08 µg/mL (≈ 0.139 µM) in assay [7].

In the case of `CO[C@@H]1[C@@H](OC(=O)c2ccc(C)[nH]2)[C@@H](O)[C@H](Oc2ccc3c(O)c(NC(=O)c4ccc(O)c(CC=C(C)C)c4)c(=O)oc3c2Cl)OC1(C)C` [CHLOROBIOCIN], the MIC is less than 0.04 µg/mL with Staphylococcus aureus [1]; 0.15 µg/mL (≈ 0.215 µM) against Staphylococcus aureus [2]; less than 0.04 µg/mL in the assay with Staphylococcus aureus [5]; less than 0.04 µg/mL in the assay on Streptococcus pyogenes [6]; less than 0.04 µg/mL in assay [7].

For `CO[C@@H]1[C@@H](OC(=O)c2ccc(C)[nH]2)[C@@H](O)[C@H](Oc2ccc3c(O)c(C(=O)CSC)c(=O)oc3c2C)OC1(C)C`, the MIC is 5 µg/mL (≈ 8.9 µM) in the assay on Enterococcus faecium; less than 0.04 µg/mL against Staphylococcus aureus [1]; 5 µg/mL (≈ 8.9 µM) with Staphylococcus aureus [2]; 0.3 µg/mL (≈ 0.534 µM) against Streptococcus pyogenes [6]; 0.08 µg/mL (≈ 0.142 µM) in assay [7].

For `CCOCC(=O)c1c(O)oc2c(C)c(O[C@@H]3OC(C)(C)[C@H](OC)[C@@H](OC(=O)c4ccc(C)[nH]4)[C@H]3O)ccc2c1=O`, the MIC against Enterococcus faecium is 5 µg/mL (≈ 8.94 µM); against Staphylococcus aureus [1], less than 0.04 µg/mL; against Staphylococcus aureus [2], 20 µg/mL (≈ 35.7 µM); in the assay with Staphylococcus aureus [5], 0.08 µg/mL (≈ 0.143 µM); with Streptococcus pyogenes [6], 0.3 µg/mL (≈ 0.536 µM); in assay [7], 0.08 µg/mL (≈ 0.143 µM).

Regarding `CCOC(=O)/C(=N\OC)c1c(O)oc2c(C)c(O[C@@H]3OC(C)(C)[C@H](OC)[C@@H](OC(=O)c4ccc(C)[nH]4)[C@H]3O)ccc2c1=O`, the MIC in the assay on Enterococcus faecium is 5 µg/mL (≈ 8.3 µM); with Staphylococcus aureus [1], less than 0.04 µg/mL; against Staphylococcus aureus [2], 10 µg/mL (≈ 16.6 µM); against Streptococcus pyogenes [6] it was 0.15 µg/mL (≈ 0.249 µM).

For the compound `CCOC(=O)c1c(O)oc2c(C)c(O[C@@H]3OC(C)(C)[C@H](OC)[C@@H](OC(=O)c4ccc(C)[nH]4)[C@H]3O)ccc2c1=O`, the MIC in the assay with Enterococcus faecium is 5 µg/mL (≈ 9.17 µM); against Staphylococcus aureus [1] it was 0.3 µg/mL (≈ 0.55 µM); in the assay on Staphylococcus aureus [2] it was more than 20 µg/mL; against Staphylococcus aureus [5] it was 2.5 µg/mL (≈ 4.58 µM); against Streptococcus pyogenes [6], 0.3 µg/mL (≈ 0.55 µM); in assay [7], 0.15 µg/mL (≈ 0.275 µM).

For `CONC(=O)c1c(O)oc2c(C)c(O[C@@H]3OC(C)(C)[C@H](OC)[C@@H](OC(=O)c4ccc(C)[nH]4)[C@H]3O)ccc2c1=O`, the MIC is 2.5 µg/mL (≈ 4.57 µM) in the assay on Enterococcus faecium; less than 0.04 µg/mL against Staphylococcus aureus [1]; 5 µg/mL (≈ 9.15 µM) with Staphylococcus aureus [2]; 0.08 µg/mL (≈ 0.146 µM) in the assay on Staphylococcus aureus [5]; 0.15 µg/mL (≈ 0.274 µM) against Streptococcus pyogenes [6]; less than 0.04 µg/mL in assay [7].

`CO[C@@H]1[C@@H](OC(=O)c2ccc(C)[nH]2)[C@@H](O)[C@H](Oc2ccc3c(O)c(C(N)=O)c(=O)oc3c2C)OC1(C)C`: the MIC in the assay with Enterococcus faecium was 2.5 µg/mL (≈ 4.84 µM); in the assay with Staphylococcus aureus [1], less than 0.04 µg/mL; in the assay on Staphylococcus aureus [2], 2.5 µg/mL (≈ 4.84 µM); in the assay with Streptococcus pyogenes [6], 0.15 µg/mL (≈ 0.29 µM).

For `CO/N=C(\C)c1c(O)oc2c(C)c(O[C@@H]3OC(C)(C)[C@H](OC)[C@@H](OC(=O)c4ccc(C)[nH]4)[C@H]3O)ccc2c1=O`, the MIC against Enterococcus faecium was found to be 10 µg/mL (≈ 18.4 µM); with Staphylococcus aureus [1] it was 0.15 µg/mL (≈ 0.275 µM); in the assay with Staphylococcus aureus [2], 40 µg/mL (≈ 73.5 µM); against Staphylococcus aureus [5], 5 µg/mL (≈ 9.18 µM); against Streptococcus pyogenes [6] it was 0.3 µg/mL (≈ 0.551 µM); in assay [7] it was 0.6 µg/mL (≈ 1.1 µM).

As usually defined, the MIC is the least concentration at which growth counts as inhibited. Low values mean greater potency, high ones weaker potency.
